Source: ChEMBL document CHEMBL3784956, “Repositioning Antitubercular 6-Nitro-2,3-dihydroimidazo[2,1-b][1,3]oxazoles for Neglected Tropical Diseases: Structure-Activity Studies on a Preclinical Candidate for Visceral Leishmaniasis” (J Med Chem, 2016)

Columns and labels:
[1] = Initial plasma concentration in Swiss albino mouse at 1 mg/kg, iv by LCMS/MS analysis; format: ADME, organism-based
Procedure, shortened: (§1)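 Male Swiss Albino mice. Single intravenous dose of 1 mg/kg, or single oral dose of 12.5 or 25 mg/kg. Plasma parameters were derived for each route: CL, Vdss, t1/2, AUClast and C0 after iv; Cmax, Tmax and AUClast after oral. Oral bioavailability F (%) was taken from the oral and iv exposures.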

[2] = Clearance in Swiss albino mouse at 1 mg/kg, iv by LCMS/MS analysis; format: ADME, organism-based; conditions: in vivo; procedure, shortened: as §1
[3] = Volume of distribution at steady state in Swiss albino mouse at 1 mg/kg, iv by LCMS/MS analysis; format: ADME, organism-based; conditions: in vivo, read-out: Vdss; procedure, shortened: as §1
[4] = Half life in Swiss albino mouse at 1 mg/kg, iv by LCMS/MS analysis; format: ADME, organism-based; conditions: in vivo; procedure, shortened: as §1
[5] = AUC (last) in Swiss albino mouse at 1 mg/kg, iv by LCMS/MS analysis; format: ADME, organism-based; design: dose 1 mg/kg, time 0 - last, route intravenous; conditions: in vivo; procedure, shortened: as §1
[6] = Cmax in Swiss albino mouse at 12.5 mg/kg, po by LCMS/MS analysis; format: ADME, organism-based; design: dose 12.5 mg/kg, route oral; conditions: in vivo; procedure, shortened: as §1
[7] = Tmax in Swiss albino mouse at 12.5 mg/kg, po by LCMS/MS analysis; format: ADME, organism-based; conditions: in vivo; procedure, shortened: as §1
[8] = AUC (last) in Swiss albino mouse at 12.5 mg/kg, po by LCMS/MS analysis; format: ADME, organism-based; design: dose 12.5 mg/kg, route oral, time 0 - last; conditions: in vivo; procedure, shortened: as §1
[9] = Oral bioavailability in Swiss albino mouse at 12.5 mg/kg by LCMS/MS analysis; format: ADME, organism-based; conditions: in vivo; procedure, shortened: as §1
[10] = Metabolic stability in human liver microsomes assessed as parent compound remaining at 1 uM after 1 hr by LC-MS/MS analysis; format: ADME; conditions: read-out: Stability
[11] = Metabolic stability in CD1 mouse liver microsomes assessed as parent compound remaining at 1 uM after 1 hr by LC-MS/MS analysis; format: ADME; conditions: read-out: Stability
[12] = Oral bioavailability in Swiss albino mouse at 25 mg/kg by LCMS/MS analysis; format: ADME, organism-based; conditions: in vivo; procedure, shortened: as §1
[13] = Cmax in Swiss albino mouse at 25 mg/kg, po by LCMS/MS analysis; format: ADME, organism-based; design: dose 25 mg/kg, route oral; conditions: in vivo; procedure, shortened: as §1
[14] = Tmax in Swiss albino mouse at 25 mg/kg, po by LCMS/MS analysis; format: ADME, organism-based; conditions: in vivo; procedure, shortened: as §1
[15] = AUC (last) in Swiss albino mouse at 25 mg/kg, po by LCMS/MS analysis; format: ADME, organism-based; design: dose 25 mg/kg, route oral, time 0 - last; conditions: in vivo; procedure, shortened: as §1
[16] = Metabolic stability in hamster liver microsomes assessed as parent compound remaining at 1 uM after 1 hr by LC-MS/MS analysis; format: ADME; conditions: cricetinae, read-out: Stability
[17] = Metabolic stability in human liver microsomes assessed as parent compound remaining at 1 uM after 30 mins by LC-MS/MS analysis; format: ADME; conditions: read-out: Stability
[18] = Metabolic stability in CD1 mouse liver microsomes assessed as parent compound remaining at 1 uM after 30 mins by LC-MS/MS analysis; format: ADME; conditions: read-out: Stability
[19] = Metabolic stability in hamster liver microsomes assessed as parent compound remaining at 1 uM after 30 mins by LC-MS/MS analysis; format: ADME; conditions: cricetinae, read-out: Stability
[20] = Stability in 0.1 M HCl at pH 1 at 20 degC; format: physicochemical; conditions: buffer

SMILES | C0 [1] | clearance [2] | Vd [3] | half-life [4] | AUC(0-t) [5] | bioavailability [12] | Cmax [13] | Tmax [14] | AUC(0-t) [15] | further results
CC1(CN2CCN(c3ccc(F)cc3)CC2)Cn2cc([N+](=O)[O-])nc2O1 (stereo not given) |  |  |  |  |  |  |  |  |  | remaining at 1 h, 1 µM [10]: 49%; remaining at 1 h, 1 µM [11]: 14%
CC1(COc2ccc(-c3ccc(OC(F)(F)F)cc3)cc2)Cn2cc([N+](=O)[O-])nc2O1 (stereo not given) | 340 ng/mL | 7.6 mL/min/kg | 5.7 L/kg | 11 h | 2130 ng·h/mL | 18% | 290 ng/mL | 6 h | 9810 ng·h/mL | 
C[C@]1(COc2ccc(N3CCC(Oc4ccc(OC(F)(F)F)cc4)CC3)cc2)Cn2cc([N+](=O)[O-])nc2O1 |  |  |  |  |  |  |  |  |  | remaining at 1 h, 1 µM [16]: 55%
CC1(COc2ccc(C(F)(F)F)cn2)Cn2cc([N+](=O)[O-])nc2O1 (racemic) |  |  |  |  |  |  |  |  |  | remaining at 1 h, 1 µM [10]: 84%; remaining at 1 h, 1 µM [11]: 69%; Stability [20]: Unstable
CC1(CNc2ccc(OC(F)(F)F)cc2)Cn2cc([N+](=O)[O-])nc2O1 (stereo not given) |  |  |  |  |  |  |  |  |  | Stability [20]: Unstable

Continued, in another order:

C0 [1] | clearance [2] | Vd [3] | half-life [4] | AUC(0-t) [5] | bioavailability [12] | Cmax [13] | Tmax [14] | AUC(0-t) [15] | SMILES | further results
360 ng/mL | 11 mL/min/kg | 2.6 L/kg | 2.7 h | 1390 ng·h/mL |  |  |  |  | C[C@]1(COc2ccc(OC(F)(F)F)cc2)Cn2cc([N+](=O)[O-])nc2O1 | Cmax [6]: 1300 ng/mL; Tmax [7]: 2 h; AUC(0-t) [8]: 15800 ng·h/mL; bioavailability [9]: 91%
610 ng/mL | 13 mL/min/kg | 2.2 L/kg | 3.2 h | 1140 ng·h/mL | 52% | 1800 ng/mL | 1 h | 14800 ng·h/mL | O=[N+]([O-])c1cn2c(n1)OC(COc1ccc(OC(F)(F)F)cc1)C2 (stereo not given) | 
300 ng/mL | 28 mL/min/kg | 7.5 L/kg | 3.8 h | 480 ng·h/mL | 63% | 700 ng/mL | 6 h | 7580 ng·h/mL | CC1(COc2ccc(-c3ccc(F)cc3)cc2)Cn2cc([N+](=O)[O-])nc2O1 (racemic) | remaining at 0.5 h, 1 µM [17]: 88%; remaining at 0.5 h, 1 µM [18]: 57%; remaining at 0.5 h, 1 µM [19]: 42%
880 ng/mL | 9.5 mL/min/kg | 1.7 L/kg | 2.2 h | 1690 ng·h/mL | 79% | 4100 ng/mL | 4 h | 33500 ng·h/mL | CC1(COc2ccc(OC(F)(F)F)cc2)Cn2cc([N+](=O)[O-])nc2O1 (racemic) | 
